# Assay results as given in ChEMBL document CHEMBL1159071, “Discovery of 4-(5-methyloxazolo[4,5-b]pyridin-2-yl)-1,4-diazabicyclo[3.2.2]nonane (CP-810,123), a novel alpha 7 nicotinic acetylcholine receptor agonist for the treatment of cognitive disorders in schizophrenia: synthesis, SAR development, and in vivo efficacy in cognition models” (J Med Chem, 2010).
# pIC50, pKi: −log10 of the molar value. Calls of active or inactive are those of the source. The rule behind the calls is not given here.
# What was measured:
# [1] = molecular target: T1, Muscarinic acetylcholine receptor M4 (Homo sapiens, UniProt P08173); assay: Inhibition of muscarinic M4 receptor
# T1 sequence (P08173 whole entry): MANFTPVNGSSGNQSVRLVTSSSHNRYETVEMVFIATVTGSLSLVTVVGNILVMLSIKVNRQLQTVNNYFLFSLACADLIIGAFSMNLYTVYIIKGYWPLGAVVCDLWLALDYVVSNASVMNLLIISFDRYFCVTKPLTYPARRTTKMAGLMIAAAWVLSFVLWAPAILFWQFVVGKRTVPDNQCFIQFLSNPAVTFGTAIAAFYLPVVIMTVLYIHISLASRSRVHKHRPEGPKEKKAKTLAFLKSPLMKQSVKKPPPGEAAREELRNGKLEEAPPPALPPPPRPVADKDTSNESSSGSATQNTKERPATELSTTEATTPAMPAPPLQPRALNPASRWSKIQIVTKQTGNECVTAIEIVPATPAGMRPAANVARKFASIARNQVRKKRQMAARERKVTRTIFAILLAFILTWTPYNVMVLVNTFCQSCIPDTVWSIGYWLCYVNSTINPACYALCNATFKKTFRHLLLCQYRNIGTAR
# [2] = molecular target: T2, 5-hydroxytryptamine receptor 3A (Mus musculus, UniProt P23979); assay: Displacement of [3H]LY278584 from mouse 5HT3 receptor expressed in HEK293 cells; type: cell-based
# T2 sequence (P23979 whole entry): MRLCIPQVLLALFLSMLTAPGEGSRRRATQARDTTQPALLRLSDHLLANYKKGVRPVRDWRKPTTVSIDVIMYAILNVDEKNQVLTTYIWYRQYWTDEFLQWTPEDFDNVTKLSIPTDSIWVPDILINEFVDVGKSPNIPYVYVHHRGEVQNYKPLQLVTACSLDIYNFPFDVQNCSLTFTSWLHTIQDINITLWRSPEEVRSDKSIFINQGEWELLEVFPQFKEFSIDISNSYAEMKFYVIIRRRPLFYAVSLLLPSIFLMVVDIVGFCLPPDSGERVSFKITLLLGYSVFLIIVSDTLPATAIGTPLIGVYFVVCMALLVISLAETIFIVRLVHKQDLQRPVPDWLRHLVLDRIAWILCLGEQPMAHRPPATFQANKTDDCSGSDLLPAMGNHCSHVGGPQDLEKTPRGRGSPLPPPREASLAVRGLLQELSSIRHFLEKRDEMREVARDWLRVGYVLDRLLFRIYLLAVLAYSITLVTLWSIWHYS
# Procedure, shortened: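 Mouse 5-HT3A in HEK293 cell homogenate, 20 mM Tris-HCl pH 7.4 with 154 mM NaCl. [3H]LY278584 1 nM final; nonspecific binding with 10 μM ICS205-930; 60 min at 37 °C, then filtration onto PEI-soaked GF/B. Ki by Cheng-Prusoff; mean of three six-point curves in triplicate in one assay; tropisetron standard.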
# [3] = molecular target: Neuronal acetylcholine receptor subunit alpha-7 (Homo sapiens, UniProt P36544); assay: Displacement of [125I]BTX from human alpha7 nicotinic acetylcholine receptor expressed in IMR32 cells; type: cell-based, IMR-32
# Neuronal acetylcholine receptor subunit alpha-7 (Homo sapiens, UniProt P36544), sequence (P36544 whole entry): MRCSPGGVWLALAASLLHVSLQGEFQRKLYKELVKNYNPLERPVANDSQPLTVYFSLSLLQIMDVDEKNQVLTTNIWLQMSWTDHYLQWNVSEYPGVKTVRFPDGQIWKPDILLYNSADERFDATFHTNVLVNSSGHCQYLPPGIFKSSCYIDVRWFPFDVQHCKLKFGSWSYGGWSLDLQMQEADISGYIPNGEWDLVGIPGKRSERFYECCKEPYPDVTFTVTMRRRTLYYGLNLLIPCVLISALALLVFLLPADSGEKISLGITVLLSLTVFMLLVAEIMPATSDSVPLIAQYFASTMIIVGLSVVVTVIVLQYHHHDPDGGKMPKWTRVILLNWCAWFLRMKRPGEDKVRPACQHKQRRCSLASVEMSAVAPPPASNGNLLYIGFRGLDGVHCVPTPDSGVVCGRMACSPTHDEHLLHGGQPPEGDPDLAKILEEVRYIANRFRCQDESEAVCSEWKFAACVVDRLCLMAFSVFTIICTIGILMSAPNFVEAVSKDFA
# Procedure, shortened: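 Human α7 nAChR in IMR-32 cells, [125I]BTX radioligand. Six-point concentration-response curve, run in triplicate and averaged.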
# [4] = molecular target: T3, 5-hydroxytryptamine receptor 3A (Homo sapiens, UniProt P46098); assay: […] at human 5HT3 receptor expressed in human skin epithelial cells assessed as stimulation of calcium flux by FLIPR assay; type: functional, cell-based, Epithelial cell
# T3 sequence (P46098 whole entry): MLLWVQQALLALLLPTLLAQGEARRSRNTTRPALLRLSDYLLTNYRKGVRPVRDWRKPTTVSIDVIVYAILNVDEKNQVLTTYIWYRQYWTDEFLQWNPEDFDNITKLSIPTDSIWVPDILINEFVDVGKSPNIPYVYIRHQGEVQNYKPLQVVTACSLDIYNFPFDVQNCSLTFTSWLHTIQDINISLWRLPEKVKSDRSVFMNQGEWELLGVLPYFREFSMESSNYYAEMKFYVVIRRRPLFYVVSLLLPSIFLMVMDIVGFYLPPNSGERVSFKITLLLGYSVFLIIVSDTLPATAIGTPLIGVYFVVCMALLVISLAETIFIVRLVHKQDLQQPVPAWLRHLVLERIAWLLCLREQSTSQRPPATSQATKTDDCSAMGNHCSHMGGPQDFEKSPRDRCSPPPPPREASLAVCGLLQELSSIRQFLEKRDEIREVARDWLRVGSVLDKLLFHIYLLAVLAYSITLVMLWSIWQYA
# Procedure, shortened: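 Human 5-HT3A stably in human skin epithelial cells, plated 15 000 cells/well 2 days ahead; loaded 1 h at 37 °C with Fluo-4 (8 μM final), washed into HBSS with 20 mM Tris-HEPES, 1 μM atropine, 4 mM Ca2+, pH 7.4. Compound added 2 min, then 5-HT challenge (250 nM final) 2 min; FLIPR calcium read.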
# Rattus norvegicus = assay: Cognitive enhancement in Sprague-Dawley rat assessed as reversal of amphetamine-induced auditory sensory gating deficit at 1 mg/kg, sc; type: functional, organism-based; parameters: dose 1 mg/kg
# Procedure, shortened: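 Male Sprague-Dawley rats (250-300 g) under chloral hydrate (400 mg/kg ip), femoral vein cannulated. CA3 hippocampal field potential recorded; auditory-evoked responses averaged over 50 stimulus pairs at 10 s interstimulus interval. Gating disrupted by d-amphetamine 1 mg/kg iv; compound sc. Read-out is reversal of the amphetamine deficit; PBS vehicle; two-tailed paired t-test.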
# [5] = molecular target: Neuronal acetylcholine receptor subunit alpha-7 (Rattus norvegicus, UniProt Q05941); assay: Displacement of [125I]BTX from rat alpha7 nicotinic acetylcholine receptor expressed in GH4C1 cells; type: cell-based, GH4-C1
# Neuronal acetylcholine receptor subunit alpha-7 (Rattus norvegicus, UniProt Q05941), sequence (Q05941 whole entry): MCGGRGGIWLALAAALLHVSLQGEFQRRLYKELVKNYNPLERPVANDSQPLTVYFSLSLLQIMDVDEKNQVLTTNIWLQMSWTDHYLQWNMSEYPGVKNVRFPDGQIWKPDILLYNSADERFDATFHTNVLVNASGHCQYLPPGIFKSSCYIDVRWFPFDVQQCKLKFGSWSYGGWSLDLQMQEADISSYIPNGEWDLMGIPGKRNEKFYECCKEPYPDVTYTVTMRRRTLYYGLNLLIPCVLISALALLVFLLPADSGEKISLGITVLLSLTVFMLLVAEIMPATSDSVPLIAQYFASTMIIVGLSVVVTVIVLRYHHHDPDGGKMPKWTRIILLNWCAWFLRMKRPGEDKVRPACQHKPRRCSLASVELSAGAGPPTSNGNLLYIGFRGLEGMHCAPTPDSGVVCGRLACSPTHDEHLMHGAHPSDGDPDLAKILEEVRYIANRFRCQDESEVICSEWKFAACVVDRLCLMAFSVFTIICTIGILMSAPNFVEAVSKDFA
# Procedure, shortened: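 GH4C1 membranes (20 mM HEPES, 118 mM NaCl, 4.5 mM KCl, 2.5 mM CaCl2, 1.2 mM MgSO4, pH 7.5) incubated 2 h at 37 °C with [125I]α-bungarotoxin 0.4 nM final. Nonspecific binding with 1 μM methyllycaconitine; filtration onto PEI-treated GF/B filters. Ki = IC50/(1+[L]/KD); six-point curves in triplicate; geometric mean with 95% CI.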
structure (smiles),measurement,setting,value
Cc1ccc2oc(N3CCN4CCC3CC4)nc2n1,pKi,[1],5.52
same,pKi,[2],6.57
same,pKi,[3],7.79
same,pIC50,[4],8.30
same,Activity,Rattus norvegicus,Active
same,pKi,[5],7.87
